Reference: ChEMBL document CHEMBL2157986, “The multiobjective based design, synthesis and evaluation of the arylsulfonamide/amide derivatives of aryloxyethyl- and arylthioethyl- piperidines and pyrrolidines as a novel class of potent 5-HT₇ receptor antagonists” (Eur J Med Chem, 2012)

Tests used:
[1] = biological target: 5-hydroxytryptamine receptor 6 (Homo sapiens, UniProt P50406); test: Displacement of [3H]-LSD from human 5-HT6 receptor expressed in HEK293 cells after 1 hr; type: cell-based
[2] = biological target: 5-hydroxytryptamine receptor 7 (Homo sapiens, UniProt P34969); test: Displacement of [3H]-5-CT from human 5-HT7b receptor expressed in HEK293 cells after 1 hr; type: cell-based
D(2) dopamine receptor = D(2) dopamine receptor (Homo sapiens, UniProt P14416); test: Binding affinity to human dopamine D2L receptor expressed in HEK293 cells after 1 hr; type: cell-based
[3] = biological target: T1, 5-hydroxytryptamine receptor 1A (Homo sapiens, UniProt P08908); test: Displacement of [3H]-8-OH-DPAT from human 5-HT1A receptor expressed in HEK293 cells after 1 hr; type: cell-based
T1 sequence (P08908 whole entry): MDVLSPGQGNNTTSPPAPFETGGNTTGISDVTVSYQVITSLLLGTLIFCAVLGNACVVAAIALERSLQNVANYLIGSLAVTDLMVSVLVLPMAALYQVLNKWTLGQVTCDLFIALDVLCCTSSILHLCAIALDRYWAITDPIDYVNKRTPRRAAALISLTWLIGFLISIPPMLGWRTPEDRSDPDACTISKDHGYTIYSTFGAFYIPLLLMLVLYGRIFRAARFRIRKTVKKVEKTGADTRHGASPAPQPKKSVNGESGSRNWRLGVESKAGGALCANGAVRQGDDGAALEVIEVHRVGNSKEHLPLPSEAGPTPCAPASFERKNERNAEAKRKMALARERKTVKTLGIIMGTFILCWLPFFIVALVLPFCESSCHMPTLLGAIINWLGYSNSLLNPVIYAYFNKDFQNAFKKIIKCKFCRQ
Outline: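 Membranes from stably transfected HEK293 cells (human 5-HT1A), homogenized in 50 mM Tris–HCl, 0.1 mM EDTA, 4 mM MgCl2, 10 µM pargyline, 0.1% ascorbate; incubated 1 h at room temperature, then rapid filtration and radioactivity counting. Nonspecific binding with 10 µM 5-HT.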

Homo sapiens = species: Homo sapiens; test: Selectivity ratio of Ki for human 5-HT1A receptor to Ki for human 5-HT7b receptor

5-hydroxytryptamine receptor 7, sequence (P34969 whole entry): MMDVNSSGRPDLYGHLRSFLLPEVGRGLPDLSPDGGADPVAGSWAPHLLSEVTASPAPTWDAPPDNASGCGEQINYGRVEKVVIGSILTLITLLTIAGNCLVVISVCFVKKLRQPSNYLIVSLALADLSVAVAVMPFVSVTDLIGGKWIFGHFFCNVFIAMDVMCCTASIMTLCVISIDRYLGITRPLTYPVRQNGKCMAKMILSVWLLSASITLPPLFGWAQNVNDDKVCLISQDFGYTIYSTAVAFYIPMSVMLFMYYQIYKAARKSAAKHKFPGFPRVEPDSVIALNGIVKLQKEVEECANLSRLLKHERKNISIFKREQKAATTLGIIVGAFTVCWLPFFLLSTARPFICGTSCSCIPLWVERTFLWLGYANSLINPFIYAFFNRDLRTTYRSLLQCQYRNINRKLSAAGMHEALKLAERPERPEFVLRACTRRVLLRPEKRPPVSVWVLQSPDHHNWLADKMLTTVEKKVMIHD
D(2) dopamine receptor, sequence (P14416 whole entry): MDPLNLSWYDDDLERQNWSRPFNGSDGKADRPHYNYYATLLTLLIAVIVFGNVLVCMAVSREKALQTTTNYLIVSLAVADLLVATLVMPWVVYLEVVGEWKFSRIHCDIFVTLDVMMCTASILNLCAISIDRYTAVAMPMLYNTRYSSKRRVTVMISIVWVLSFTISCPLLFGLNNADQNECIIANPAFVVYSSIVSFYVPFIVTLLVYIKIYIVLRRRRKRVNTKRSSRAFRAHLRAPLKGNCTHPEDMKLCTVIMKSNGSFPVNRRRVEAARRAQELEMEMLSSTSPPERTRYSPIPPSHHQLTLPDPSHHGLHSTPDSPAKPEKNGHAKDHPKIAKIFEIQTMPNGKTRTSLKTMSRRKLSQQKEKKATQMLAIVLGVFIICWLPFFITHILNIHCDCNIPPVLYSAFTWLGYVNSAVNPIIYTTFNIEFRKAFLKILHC
5-hydroxytryptamine receptor 6, sequence (P50406 whole entry): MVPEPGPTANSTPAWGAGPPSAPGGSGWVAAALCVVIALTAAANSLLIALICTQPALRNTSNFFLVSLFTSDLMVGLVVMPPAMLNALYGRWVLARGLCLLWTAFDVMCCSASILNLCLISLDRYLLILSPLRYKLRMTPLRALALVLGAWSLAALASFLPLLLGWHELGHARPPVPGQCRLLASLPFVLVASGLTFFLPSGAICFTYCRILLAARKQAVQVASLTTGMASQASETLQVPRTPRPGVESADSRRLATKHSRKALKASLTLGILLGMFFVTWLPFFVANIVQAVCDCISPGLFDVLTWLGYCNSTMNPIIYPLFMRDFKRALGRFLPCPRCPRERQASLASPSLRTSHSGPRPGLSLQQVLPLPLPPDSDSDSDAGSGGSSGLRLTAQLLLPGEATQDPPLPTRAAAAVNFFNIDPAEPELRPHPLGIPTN

Row | SMILES | Ki [1] | Ki [2] | Ki (D(2) dopamine receptor) | Ki [3] | Ratio Ki (Homo sapiens)
1 | O=S(=O)(NC1CCN(CCOc2ccccc2-c2ccccc2)C1)c1ccc(F)c(F)c1 (stereo not drawn) | 0.327 µM | 0.007 µM | 0.024 µM | 0.092 µM | 13
2 | O=S(=O)(NC1CCN(CCOc2ccccc2-c2ccccc2)C1)c1cccs1 (stereo not drawn) | 0.267 µM | 0.01 µM | 0.016 µM | 0.045 µM | 5
3 | O=S(=O)(NC1CCN(CCOc2ccccc2-c2ccccc2)CC1)c1ccc(F)c(F)c1 | 0.199 µM | 0.007 µM | 0.063 µM | 0.313 µM | 45
4 | O=S(=O)(NCC1CCN(CCOc2cccc(F)c2)CC1)c1ccc(F)cc1 | 2.12 µM | 1.36 µM | 0.839 µM | 0.903 µM | < 1
5 | O=C(NC1CCN(CCOc2ccccc2-c2ccccc2)C1)c1cccc(F)c1F (stereo not drawn) | 1.8 µM | 0.021 µM | 0.015 µM | 0.048 µM | 2
6 | CSc1ccccc1OCCN1CCC(NS(=O)(=O)c2cccc(Cl)c2)C1 (stereo not drawn) | 0.185 µM | 0.015 µM | 0.036 µM | 0.005 µM | < 1
7 | O=S(=O)(NC1CCN(CCOc2cccc3c2CCCC3)C1)c1ccc(F)cc1 (stereo not drawn) | 0.096 µM | 0.016 µM | 0.072 µM | 0.022 µM | 1
8 | O=S(=O)(N[C@@H]1CCN(CCOc2ccccc2-c2ccccc2)C1)c1ccc(F)cc1 | 0.102 µM | 0.002 µM | 0.016 µM | 0.022 µM | 11
9 | O=C(NC1CCN(CCOc2ccccc2-c2ccccc2)C1)c1ccc2ccccc2n1 (stereo not drawn) | 1.34 µM | 0.041 µM | 0.024 µM | 0.045 µM | 1
10 | O=S(=O)(NC1CCN(CCOc2cccc(F)c2)C1)c1cccs1 (stereo not drawn) | 1.78 µM | 1.44 µM | 0.729 µM | 0.27 µM | < 1
11 | CSc1ccccc1OCCN1CCC(CNS(=O)(=O)c2cccc(Cl)c2)CC1 | 0.147 µM | 0.078 µM | 0.05 µM | 0.018 µM | < 1
12 | CC(C)c1ccccc1OCCN1CCC(NC(=O)c2ccc3ccccc3n2)C1 (stereo not drawn) | 1.76 µM | 0.178 µM | 0.079 µM | 0.03 µM | < 1
13 | O=S(=O)(NC1CCN(CCOc2ccccc2-c2ccccc2)C1)c1cc(F)ccc1F (stereo not drawn) | 0.515 µM | 0.009 µM | 0.018 µM | 0.081 µM | 9
14 | O=S(=O)(NCC1CCN(CCOc2ccccc2-c2ccccc2)CC1)c1ccc(Cl)s1 | 0.41 µM | 0.02 µM | 0.032 µM | 0.101 µM | 5
15 | CC(C)c1ccccc1OCCN1CCC(NS(=O)(=O)c2cccc3cccnc23)C1 (stereo not drawn) | 0.504 µM | 0.01 µM | 0.01 µM | 0.023 µM | 2
16 | CC(C)c1ccccc1OCCN1CC[C@@H](NS(=O)(=O)c2ccc(Cl)s2)C1 | 0.2 µM | – | 0.02 µM | 0.049 µM | –
17 | O=S(=O)(NC1CCN(CCOc2cccc3c2CCCC3)C1)c1cccs1 (stereo not drawn) | 0.102 µM | 0.027 µM | 0.072 µM | 0.013 µM | < 1

More lines, now with the values ahead:

Row | Ki [1] | Ki [2] | Ki (D(2) dopamine receptor) | Ki [3] | Ratio Ki (Homo sapiens) | SMILES
18 | 0.248 µM | 0.009 µM | 0.011 µM | 0.009 µM | 1 | O=S(=O)(NC1CCN(CCOc2ccccc2)C1)c1ccc(F)cc1 (stereo not drawn)
19 | 0.271 µM | 0.01 µM | 0.01 µM | 0.032 µM | 3 | O=S(=O)(N[C@H]1CCN(CCOc2ccccc2-c2ccccc2)C1)c1ccc(F)cc1
20 | 0.315 µM | 0.013 µM | 0.046 µM | 0.29 µM | 22 | O=S(=O)(NCC1CCN(CCOc2ccccc2-c2ccccc2)CC1)c1ccc(F)cc1
21 | 0.245 µM | 0.004 µM | 0.025 µM | 0.031 µM | 8 | CC(C)c1ccccc1OCCN1CCC(NS(=O)(=O)c2cccc(Cl)c2)C1 (stereo not drawn)
22 | 0.156 µM | 0.016 µM | 0.06 µM | 0.01 µM | < 1 | O=S(=O)(NC1CCN(CCOc2cccc3c2CCCC3)C1)c1cc(F)ccc1F (stereo not drawn)
23 | 0.357 µM | 0.011 µM | 0.041 µM | 0.01 µM | 1 | CSc1ccccc1OCCN1CCC(NS(=O)(=O)c2ccc(F)cc2)C1 (stereo not drawn)
24 | 0.24 µM | 0.0003 µM | 0.051 µM | 0.436 µM | 1450 | CC(C)c1ccccc1OCCN1CCC(NS(=O)(=O)c2ccc(F)cc2)CC1
25 | 2.76 µM | 2.22 µM | 1.06 µM | 0.841 µM | < 1 | O=S(=O)(NCC1CCN(CCOc2cccc(F)c2)CC1)c1cccs1
26 | 0.951 µM | 0.293 µM | 0.523 µM | 0.23 µM | < 1 | O=S(=O)(NC1CCN(CCOc2cccc(F)c2)C1)c1ccc(F)c(F)c1 (stereo not drawn)
27 | 3.78 µM | 2.38 µM | 0.076 µM | 0.456 µM | < 1 | CCOc1ccccc1C(=O)NC1CCN(CCOc2cccc(F)c2)CC1
28 | 0.862 µM | 0.155 µM | 0.084 µM | 0.237 µM | 2 | O=S(=O)(NC1CCN(CCOc2ccccc2)CC1)c1cccs1
29 | 0.177 µM | 0.046 µM | 0.066 µM | 0.104 µM | 2 | CC(C)c1ccccc1OCCN1CCC(CNS(=O)(=O)c2cccc(Cl)c2)CC1
30 | 0.831 µM | 2.19 µM | 0.56 µM | 0.283 µM | < 1 | O=S(=O)(NCC1CCN(CCOc2cccc(F)c2)CC1)c1cccc(Cl)c1
31 | 0.258 µM | 0.029 µM | 0.016 µM | 0.021 µM | < 1 | CC(C)c1ccccc1OCCN1CCC(NS(=O)(=O)c2cccs2)C1 (stereo not drawn)
32 | 0.313 µM | 0.06 µM | 0.05 µM | 0.141 µM | 2 | CC(C)c1ccccc1OCCN1CCC(CNS(=O)(=O)c2ccc(F)cc2)CC1
